Laboratory results published in ChEMBL document CHEMBL4715773, “New Inhibitors of Indoleamine 2,3-Dioxygenase 1: Molecular Modeling Studies, Synthesis, and Biological Evaluation” (J Med Chem, 2016).
Values belong to the molecule of their own block, whether it stands above or below them. Calls of active or inactive are those of the source. No cut-off for these calls is given here.

How the values were obtained:
[1] = molecular target: T1, Indoleamine 2,3-dioxygenase 1 (Homo sapiens, UniProt P14902); experiment: Inhibition of human IDO1 incubated for 60 mins in presence of L-tryptophan by HPLC analysis
Procedure, shortened: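 Recombinant human IDO1 (10 μg/mL) was assayed in 50 mM potassium phosphate pH 6.5 with 10 mM ascorbate, 10 μM methylene blue and 100 μg/mL catalase. Reaction was started with 200 μM L-Trp and run at 37 °C for 60 min. It was stopped with TCA, then held at 50 °C for 15 min to hydrolyse N-formylkynurenine. Kynurenine was measured by reversed-phase HPLC at 360 nm; triplicate determinations averaged.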
Target sequence in this assay (P14902 whole entry): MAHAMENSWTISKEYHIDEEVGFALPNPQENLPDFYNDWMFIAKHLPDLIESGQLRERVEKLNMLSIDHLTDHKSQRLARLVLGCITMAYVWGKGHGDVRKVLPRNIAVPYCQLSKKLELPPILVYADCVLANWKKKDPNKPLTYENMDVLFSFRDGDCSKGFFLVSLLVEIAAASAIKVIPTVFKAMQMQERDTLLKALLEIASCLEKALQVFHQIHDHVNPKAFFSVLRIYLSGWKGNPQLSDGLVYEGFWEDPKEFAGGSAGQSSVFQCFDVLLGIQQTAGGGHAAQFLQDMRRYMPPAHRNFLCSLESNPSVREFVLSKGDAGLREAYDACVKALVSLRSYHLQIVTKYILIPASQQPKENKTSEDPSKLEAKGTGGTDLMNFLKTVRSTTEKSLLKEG

[2] = tested on: HCT-116; experiment: Reversible induction of cell cycle arrest in human HCT-116 cells assessed as increase of accumulation at G2/M phase at 2.5 uM incubated for 24 hrs and harvested after further 24 hrs recovery in drug-free medium by […] staining based flow cytometry; type: functional
Procedure, shortened: (§1)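 Cells were exposed 24 h to 20, 10 or 2.5 μM or to 0.1% DMSO, then washed into drug-free medium for a further 24 h before harvest. DNA content was measured by propidium iodide flow cytometry on at least 10000 cells per sample. G2/M and other phase fractions are given as fold change versus DMSO, as mean ± SD of three independent experiments.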

[3] = tested on: HT-29; experiment: Reversible induction of cell cycle arrest in human HT-29 cells assessed as increase of accumulation at G2/M phase at 10 uM incubated for 24 hrs and harvested after further 24 hrs recovery in drug-free medium by […] staining based flow cytometry; type: functional; procedure, shortened: as §1
[4] = tested on: HT-29; experiment: Induction of cell cycle arrest in human HT-29 cells assessed as increase of accumulation at G2/M phase at 2.5 uM incubated for 24 hrs by […] staining based flow cytometry; type: functional
Procedure, shortened: (§2)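 Cells in DMEM/10% FBS were treated 24 h at 20, 10 or 2.5 μM alongside a 0.1% DMSO vehicle, then stained with propidium iodide for DNA content by flow cytometry, acquiring at least 10000 cells per sample. G0/G1, S and G2/M fractions are expressed as fold change versus DMSO. Values are mean ± SD of three independent experiments.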

[5] = tested on: HCT-116; experiment: Induction of cell cycle arrest in human HCT116 cells assessed as increase of accumulation at G2/M phase at 10 uM incubated for 24 hrs by […] staining based flow cytometry; type: functional; procedure, shortened: as §2
[6] = tested on: HT-29; experiment: Growth inhibition of human HT-29 cells assessed as cell viability at 2.5 uM incubated for 24 hrs by MTT assay; type: functional; conditions: read-out: Activity
Procedure, shortened: (§3)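 Cells grown in DMEM (4.5 g/L glucose) with 10% FBS, penicillin/streptomycin and 2 mM glutamine, seeded and allowed 24 h to attach, then exposed 24 h to compound. The range was 5–80 μM or 2.5–80 μM. MTT (500 μM in PBS) was added for 3 h at 37 °C in the dark. Formazan was dissolved in propan-2-ol/0.04 N HCl and read at 550 nm. Viability is given as % of 0.1% DMSO control; three independent experiments in triplicate.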

[7] = tested on: HCT-116; experiment: Growth inhibition of human HCT116 cells assessed as cell viability at 10 uM incubated for 24 hrs by MTT assay; type: functional; conditions: read-out: Activity; procedure, shortened: as §3
[8] = tested on: HT-29; experiment: Growth inhibition of human HT-29 cells incubated for 24 hrs by MTT assay; type: functional, cell-based; procedure, shortened: as §3
[9] = tested on: HCT-116; experiment: Growth inhibition of human HCT116 cells incubated for 24 hrs by MTT assay; type: functional, cell-based; procedure, shortened: as §3
[10] = tested on: HT-29; experiment: Induction of cell death in human HT-29 cells assessed as reduction in Bcl-xL expression at 10 uM incubated for 24 hrs by Western blot analysis; type: functional, cell-based; conditions: dose 2.5 µM, in the assay text read “at 2.5 uM” for “at 10 uM”
Procedure, shortened: (§4)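 Cells were treated 24 h with compound or DMSO, then lysed in RIPA-type buffer (50 mM Tris pH 7.4, 150 mM NaCl, 0.1% SDS, 1% deoxycholate, 1% Triton X-100, 5 mM EDTA, protease inhibitors). Protein was quantified by Bradford, run on 12% SDS-PAGE and transferred to PVDF. Blots were probed overnight at 4 °C for Mcl1, Bcl-xL (1:1000), β-catenin (1:500) and β-actin loading control (1:5000), with HRP secondary and ECL detection.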

[11] = tested on: HT-29; experiment: Induction of cell death in human HT-29 cells assessed as reduction in Mcl1 expression at 10 uM incubated for 24 hrs by Western blot analysis; type: functional, cell-based; conditions: dose 2.5 µM, in the assay text read “at 2.5 uM” for “at 10 uM”; procedure, shortened: as §4
[12] = tested on: HT-29; experiment: Induction of cell death in human HT-29 cells assessed as reduction in beta-catenin expression at 10 uM incubated for 24 hrs by Western blot analysis; type: functional, cell-based; conditions: dose 2.5 µM, in the assay text read “at 2.5 uM” for “at 10 uM”; procedure, shortened: as §4
[13] = tested on: HT-29; experiment: Induction of cell death in human HT-29 cells assessed as reduction in Bcl-xL expression at 2.5 uM incubated for 24 hrs by Western blot analysis; type: functional, cell-based; procedure, shortened: as §4
[14] = tested on: HT-29; experiment: Induction of cell death in human HT-29 cells assessed as reduction in Mcl1 expression at 2.5 uM incubated for 24 hrs by Western blot analysis; type: functional, cell-based; procedure, shortened: as §4
[15] = tested on: HT-29; experiment: Induction of cell death in human HT-29 cells assessed as reduction in beta-catenin expression at 2.5 uM incubated for 24 hrs by Western blot analysis; type: functional, cell-based; procedure, shortened: as §4
[16] = tested on: HCT-116; experiment: Reversible induction of cell cycle arrest in human HCT-116 cells assessed as increase of accumulation at G2/M phase at 10 uM incubated for 24 hrs and harvested after further 24 hrs recovery in drug-free medium by […] staining based flow cytometry; type: functional; procedure, shortened: as §1
[17] = tested on: HT-29; experiment: Reversible induction of cell cycle arrest in human HT-29 cells assessed as increase of accumulation at G2/M phase at 20 uM incubated for 24 hrs and harvested after further 24 hrs recovery in drug-free medium by […] staining based flow cytometry; type: functional; procedure, shortened: as §1
[18] = tested on: HT-29; experiment: Induction of cell cycle arrest in human HT-29 cells assessed as increase of accumulation at G2/M phase at 20 uM incubated for 24 hrs by […] staining based flow cytometry; type: functional; conditions: dose 10.0 µM, in the assay text read “at 10 uM” for “at 20 uM”; procedure, shortened: as §2
[19] = tested on: HT-29; experiment: Growth inhibition of human HT-29 cells assessed as cell viability at 10 uM incubated for 24 hrs by MTT assay; type: functional; conditions: read-out: Activity; procedure, shortened: as §3
[20] = tested on: HCT-116; experiment: Growth inhibition of human HCT116 cells assessed as cell viability at 20 uM incubated for 24 hrs by MTT assay; type: functional; conditions: read-out: Activity; procedure, shortened: as §3
[21] = tested on: HCT-116; experiment: Induction of cell cycle arrest in human HCT116 cells assessed as increase of accumulation at G2/M phase at 20 uM incubated for 24 hrs by […] staining based flow cytometry; type: functional; procedure, shortened: as §2
[22] = tested on: HCT-116; experiment: Induction of cell death in human HCT-116 cells assessed as reduction in Bcl-xL expression at 10 uM incubated for 24 hrs by Western blot analysis; type: functional, cell-based; conditions: dose 20.0 µM, in the assay text read “at 20 uM” for “at 10 uM”; procedure, shortened: as §4
[23] = tested on: HCT-116; experiment: Induction of cell death in human HCT-116 cells assessed as reduction in Mcl1 expression at 10 uM incubated for 24 hrs by Western blot analysis; type: functional, cell-based; conditions: dose 20.0 µM, in the assay text read “at 20 uM” for “at 10 uM”; procedure, shortened: as §4
[24] = tested on: HCT-116; experiment: Induction of cell death in human HCT-116 cells assessed as reduction in beta-catenin expression at 10 uM incubated for 24 hrs by Western blot analysis; type: functional, cell-based; conditions: dose 20.0 µM, in the assay text read “at 20 uM” for “at 10 uM”; procedure, shortened: as §4
[25] = molecular target: T1, Indoleamine 2,3-dioxygenase 1; experiment: Inhibition of human IDO1 at 100 uM incubated for 60 mins in presence of L-tryptophan by HPLC analysis relative to control
Target sequence in this assay (P14902 whole entry, looked up): as the sequence (P14902 whole entry) above

[26] = tested on: HT-29; experiment: Induction of cell death in human HT-29 cells assessed as reduction in Mcl1 expression at 10 uM incubated for 24 hrs by Western blot analysis
[27] = tested on: HT-29; experiment: Induction of cell death in human HT-29 cells assessed as reduction in Bcl-xL expression at 10 uM incubated for 24 hrs by Western blot analysis
[28] = tested on: HT-29; experiment: Induction of cell death in human HT-29 cells assessed as reduction in beta-catenin expression at 10 uM incubated for 24 hrs by Western blot analysis

Structure (SMILES): COc1cc(OC)cc(Sc2c[nH]c3ncccc23)c1
- IC50 [1]: > 200 µM

Structure (SMILES): COc1ccccc1Sc1c[nH]c2ccc(Br)cc12
- IC50 [1]: 24 µM

Structure (SMILES): COc1ccc(Sc2c[nH]c3ccc(Cl)cc23)c(OC)c1
- IC50 [1]: > 50 µM

Structure (SMILES): COc1ccccc1Cc1c[nH]c2ccc(Cl)cc12
- IC50 [1]: 63 µM

Structure (SMILES): Clc1ccc2[nH]cc(Sc3ccccc3)c2c1
- IC50 [1]: > 200 µM

Structure (SMILES): COc1ccccc1Sc1c[nH]c2ccc(F)cc12
- IC50 [1]: 32 µM

Structure (SMILES): COc1ccccc1Sc1c[nH]c2ccc(I)cc12
- IC50 [1]: 45 µM

Structure (SMILES): Cc1cccc(Sc2c[nH]c3ccc(Cl)cc23)c1
- IC50 [1]: 100 µM

Structure (SMILES): Cc1ccccc1Sc1c[nH]c2ccc(Cl)cc12
- IC50 [1]: 21 µM

Structure (SMILES): COc1cc(Sc2c[nH]c3ccc(Cl)cc23)cc(OC)c1OC
- IC50 [1]: 40 µM

Structure (SMILES): COc1ccccc1C(=O)c1c[nH]c2ccc(Cl)cc12
- IC50 [1]: > 200 µM

Structure (SMILES): COc1cccc(Sc2c[nH]c3ccc(Cl)cc23)c1
- IC50 [1]: 21 µM

Structure (SMILES): COc1cc(OC)cc(Sc2c[nH]c3cc(Cl)ccc23)c1
- IC50 [1]: 15 µM

Structure (SMILES): COc1cc(OC)cc(Sc2c[nH]c3c(Cl)c(Cl)ccc23)c1
- IC50 [1]: 90 µM

Structure (SMILES): COC(=O)c1[nH]c2ccc(Cl)cc2c1Sc1ccccc1OC
- IC50 [1]: > 200 µM

Structure (SMILES): Cc1cc(C)cc(Sc2c[nH]c3ccc(Cl)cc23)c1
- IC50 [1]: 20 µM

Structure (SMILES): CCOc1ccc2[nH]cc(Sc3ccccc3OC)c2c1
- IC50 [1]: > 200 µM

Second part, led by results:

- IC50 [1]: > 200 µM
Structure (SMILES): COc1cc(OC)cc(Sc2c[nH]c3c(Cl)cccc23)c1

- IC50 [1]: 52 µM
Structure (SMILES): COc1cc(OC)cc(Sc2c[nH]c3cccc(Cl)c23)c1

- IC50 [1]: > 200 µM
Structure (SMILES): COc1ccccc1S(=O)(=O)c1c[nH]c2ccc(Cl)cc12

- IC50 [1]: 7 µM
Structure (SMILES): COc1cc(OC)cc(Sc2c[nH]c3ccc(Cl)cc23)c1
- Activity [2]: Active
- Activity [3]: Active
- Activity [4]: Active
- Activity [5]: Active
- viability at 2.5 µM [6]: 40%
- viability at 10 µM [7]: 40%
- growth inhibition (GI) [8]: Dose-dependent effect
- growth inhibition (GI) [9]: Dose-dependent effect
- Activity [10]: Active
- Activity [11]: Active
- Activity [12]: Active
- Activity [13]: Active
- Activity [14]: Active
- Activity [15]: Active

- IC50 [1]: 17.5 µM
- inhibition [25]: 80%
Structure (SMILES): COc1ccccc1Sc1c[nH]c2ccc(Cl)cc12
- Activity [16]: Active
- Activity [17]: Active
- Activity [18]: Active
- viability at 10 µM [19]: 40%
- viability at 20 µM [20]: 40%
- Activity [21]: Active
- growth inhibition (GI) [8]: Dose-dependent effect
- growth inhibition (GI) [9]: Dose-dependent effect
- Activity [22]: Active
- Activity [23]: Active
- Activity [24]: Active
- Activity [26]: Active
- Activity [27]: Active
- Activity [28]: Active

- IC50 [1]: 16 µM
Structure (SMILES): COc1ccc(Sc2c[nH]c3ccc(Cl)cc23)cc1

- IC50 [1]: 45 µM
Structure (SMILES): COc1cc(OC)cc(Sc2c(C)[nH]c3ccc(Cl)cc23)c1

- IC50 [1]: 25 µM
Structure (SMILES): COc1cc(OC)cc(Sc2c[nH]c3ccccc23)c1

- IC50 [1]: > 200 µM
Structure (SMILES): Cc1ccc(Sc2c[nH]c3ccc(Cl)cc23)cc1
